Where two headings read alike, the source gives them in different places.
How the values were obtained:
Assay type in all cases: cell-based, human
MRC-5 fibroblasts = assay: MTT cell viability assay, MRC-5 normal fibroblasts; conditions: for GI50: read-out: GI50 values (M) mean ± SD, MRC-5
How it was run: (§1)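 Cells were seeded at 3 × 10^3 per well and grown for 24 h at 37 °C/5% CO2. A T0 plate was read at dosing and the others after 72 h. MTT (5 mg mL−1 in PBS) was added for 2.5 h, formazan dissolved in DMSO, and absorbance read at 550 nm. GI50 was interpolated, in triplicate. SI compares MRC-5 with cancer-line activity.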

HCT-116 cells = assay: Clonogenic assay, HCT-116 colony formation; conditions: 10 μM, 24 h exposure; second group, printed as HCT-116
How it was run: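 HCT-116 cells (RPMI 1640, 10% FBS, 1% glutamine) were seeded at 400 per well in 6-well plates and left to attach for 24 h. They were given test compound at 5 or 10 μM for 24 h, with medium alone as control. Cells were then washed with cold PBS and grown in fresh medium at 37 °C until control colonies reached ≥50 cells. Colonies were methanol-fixed, stained with 0.05% methylene blue and counted. Survival fraction is % of control, from five independent trials (n = 2 each).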

[1] = system: MCF-7 breast cancer cells; assay: MTT cell viability assay, MCF-7; conditions: for Selectivity indices (SI), MCF-7: MCF-7 versus MRC-5 fibroblasts
How it was run: as §1

[2] = system: HCT-116 colorectal carcinoma cells; assay: MTT cell viability assay, HCT-116; conditions: for Selectivity indices (SI), HCT-116: HCT-116 versus MRC-5 fibroblasts
How it was run: as §1

[3] = Homo sapiens, MCF7, 72 h, read-out: GI50 values (M) mean ± SD, MCF-7
[4] = Homo sapiens, HCT-116, 72 h, read-out: GI50 values (M) mean ± SD, HCT-116
[5] = Homo sapiens, MCF7, 72 h, read-out: GI50 values (µM) mean ±SD, MCF-7
[6] = read-out: GI50 values (M) mean ± SD, MCF-7, MTT, 72 h exposure
[7] = read-out: GI50 values (M) mean ± SD, HCT-116, MTT, 72 h exposure

Molecule | GI50 [1, 3] [M] | GI50 [2, 4] [M] | GI50 (MRC-5 fibroblasts; Homo sapiens, MRC5, 72 h) [M] | Selectivity indices (SI), MCF-7 [1] | Selectivity indices (SI), HCT-116 [2] | other results
Cc1ccc(C=NNc2nc(-c3ccc(C#N)cc3)cs2)cc1C [Compound 3t, 2-(2-(3,4-Dimethylbenzylidene)hydrazinyl)-4-(4-cyanophenyl) thiazole] | 4.5e-06 ± 1.4e-06 | 6.5e-06 ± 2.6e-06 | 1.32e-05 ± 3e-07 | 2.9 | 2 | colony formation (HCT-116 cells): completely prevented colony formation
COc1ccc(OC)c(C=NNc2nc(-c3ccc(C#N)cc3)cs2)c1 [Compound 3j, 2-(2-(2,5-Dimethoxybenzylidene)hydrazinyl)-4-(4-cyanophenyl) thiazole] | 3.7e-06 ± 4e-07 | 6.9e-06 ± 2.5e-06 | 2.25e-05 ± 1e-07 | 6.1 | 3.3 | –
N#Cc1ccc(-c2csc(N/N=C/c3cccc(I)c3)n2)cc1 [d] | 2.3e-06 ± 2e-07 | 1.13e-05 ± 7e-07 | 3.49e-05 ± 3e-07 | – | – | –
COc1ccc(C=NNc2nc(-c3ccc(C#N)cc3)cs2)c(OC)c1 [Compound 3l, 2-(2-(2,4-Dimethoxybenzylidene)hydrazinyl)-4-(4-cyanophenyl) thiazole] | 9.2e-06 ± 4e-07 | 8.4e-06 ± 9e-07 | 3.01e-05 ± 6e-07 | 3.3 | 3.6 | GI50 values (µM) mean ±SD, MRC-5 (MRC-5 fibroblasts; MTT, 72 h exposure): no significant activity
N#Cc1ccc(-c2csc(NN=Cc3ccc(C(F)(F)F)cc3C(F)(F)F)n2)cc1 [Compound 3m, 2-(2-(2,4-Bis-(trifluoromethyl)benzylidene) hydrazinyl)-4-(4-cyanophenyl) thiazole] | 2e-06 ± 8e-07 | 4.7e-06 ± 1.3e-06 | 1.65e-05 ± 6e-07 | 8.3 | 3.5 | –
N#Cc1ccc(-c2csc(NN=Cc3cccc(I)c3)n2)cc1 [Compound 3d, 2-(2-(3-Iodobenzylidene)hydrazinyl)-4-(4-cyanophenyl) thiazole] | – | – | – | – | – | GI50 [1, 5]: 2.3e-06 M; fold reduction in potency against HCT-116 cells ([2]; relative to its potency against MCF-7 cells): 5 fold
COc1cc(C=NNc2nc(-c3ccc(C#N)cc3)cs2)cc(OC)c1 [Compound 3o, 2-(2-(3,5-Dimethoxybenzylidene)hydrazinyl)-4-(4-cyanophenyl) thiazole] | 4.78e-05 ± 1.1e-06 | 3.56e-05 ± 1.1e-06 | 1.65e-05 ± 5e-07 | 0.4 | 0.5 | –
COc1ccc(C=NNc2nc(-c3ccc(C#N)cc3)cs2)c(C)c1 [Compound 3k, 2-(2-(4-Methoxy-2-methylbenzylidene) hydrazinyl)-4-(4-cyanophenyl) thiazole] | 3.68e-05 ± 2.7e-06 | 3.7e-05 ± 9e-07 | 1.61e-05 ± 2e-07 | 0.4 | 0.4 | –
2-(2-(1-(4-Fluorophenyl)ethylidene)hydrazinyl)-4-(4-cyanophenyl) thiazole [Compound 3e] | – | – | – | 1.6 | 6.5 | GI50 (MRC-5 fibroblasts; MTT, 72 h exposure): 4.47e-05 ± 2e-07 M; GI50 [1, 6]: 2.85e-05 ± 8e-07 M; GI50 [2, 7]: 6.9e-06 ± 2e-07 M
N#Cc1ccc(-c2csc(NN=Cc3c(F)cc(F)cc3F)n2)cc1 [Compound 3w, 2-(2-(2,4,6-Trifluorobenzylidene)hydrazinyl)-4-(4-cyanophenyl) thiazole] | 7e-06 ± 2e-07 | 1.5e-06 ± 8e-07 | 1.1e-06 ± 5e-07 | 0.2 | 0.7 | –
N#Cc1ccc(-c2csc(N/N=C/c3cccc(F)c3)n2)cc1 [b] | 3.66e-05 ± 1.4e-06 | 2.2e-06 ± 5e-07 | 1.68e-05 ± 5e-07 | – | – | –
N.N.[Cl][Pt][Cl] [cisplatin, reference compound] | – | – | – | 1.3 | 0.9 | GI50 (MRC-5 fibroblasts; MTT, 72 h exposure): 9.7e-06 ± 4e-07 M; GI50 [1, 6]: 7.5e-06 ± 7e-07 M; GI50 [2, 7]: 9.8e-06 ± 2e-07 M
N#Cc1ccc(-c2csc(NN=Cc3ccccc3F)n2)cc1 [Compound 3a, 2-(2-(2-Fluorobenzylidene)hydrazinyl)-4-(4-cyanophenyl) thiazole] | – | – | – | – | – | colony formation (HCT-116 cells): completely prevented colony formation
N#Cc1ccc(-c2csc(NN=Cc3cc(Br)cc([N+](=O)[O-])c3)n2)cc1 [Compound 3r, 2-(2-(3-Bromo-5-nitrobenzylidene)hydrazinyl)-4-(4-cyanophenyl) thiazole] | 4.1e-06 ± 4e-07 | 3e-06 ± 1e-06 | 1.22e-05 ± 6e-07 | 3 | 4.1 | –
N#Cc1ccc(-c2csc(NN=Cc3cccc(F)c3)n2)cc1 [Compound 3b, 2-(2-(3-Fluorobenzylidene)hydrazinyl)-4-(4-cyanophenyl) thiazole] | – | – | – | – | – | GI50 [1, 5]: 3.66e-05 M; GI50 ([2]; Homo sapiens, HCT-116, 72 h, read-out: GI50 values (µM) mean ±SD, HCT-116): 2.2e-06 M
COc1cc(C=NNc2nc(-c3ccc(C#N)cc3)cs2)cc(OC)c1OC [Compound 3y, 2-(2-(3,4,5-Trimethoxybenzylidene)hydrazinyl)-4-(4-cyanophenyl) thiazole] | 2.7e-06 ± 1e-07 | 1.6e-06 ± 4e-07 | 2.34e-05 ± 3e-07 | 8.7 | 14.6 | –
N#Cc1ccc(-c2csc(NN=Cc3cc(Cl)ccc3O)n2)cc1 [Compound 3g, 2-(2-(5-Chloro-2-hydroxybenzylidene) hydrazinyl)-4-(4-cyanophenyl) thiazole] | 4.1e-06 ± 4e-07 | 9.7e-06 ± 4e-07 | 1.68e-05 ± 7e-07 | 4.1 | 1.7 | –
N#Cc1ccc(-c2csc(NN=Cc3ccc(Cl)c(Cl)c3)n2)cc1 [Compound 3u, 2-(2-(3,4-Dichlorobenzylidene)hydrazinyl)-4-(4-cyanophenyl) thiazole] | 1.28e-05 ± 7e-07 | 2.72e-05 ± 5e-07 | 3.04e-05 ± 2e-07 | 2.4 | 1.1 | –

Continued, in another order:

GI50 [1, 3] [M] | GI50 [2, 4] [M] | Molecule | GI50 (MRC-5 fibroblasts; Homo sapiens, MRC5, 72 h) [M] | Selectivity indices (SI), MCF-7 [1] | Selectivity indices (SI), HCT-116 [2] | other results
4.2e-06 ± 6e-07 | 4e-06 ± 1e-06 | Cc1cc(C)c(C=NNc2nc(-c3ccc(C#N)cc3)cs2)c(C)c1 [Compound 3v, 2-(2-(2,4,6-Trimethylbenzylidene)hydrazinyl)-4-(4-cyanophenyl) thiazole] | 1.12e-05 ± 3e-07 | 2.7 | 2.8 | –
7.3e-06 ± 2e-07 | 8.1e-06 ± 2e-07 | N#Cc1ccc(-c2csc(NN=Cc3cc(F)cc(Br)c3)n2)cc1 [Compound 3p, 2-(2-(3-Bromo-5-fluorobenzylidene)hydrazinyl)-4-(4-cyanophenyl) thiazole] | 1.77e-05 ± 7e-07 | 2.4 | 2.2 | –
3.4e-06 ± 1e-06 | 3.1e-06 ± 1.5e-06 | N#Cc1ccc(-c2csc(N/N=C/c3ccccc3F)n2)cc1 [a] | 1.66e-05 ± 1e-07 | – | – | –
7.1e-06 ± 3e-07 | 8e-06 ± 3e-07 | Cc1ccc(C)c(C=NNc2nc(-c3ccc(C#N)cc3)cs2)c1 [Compound 3i, 2-(2-(2,5-Dimethylbenzylidene)hydrazinyl)-4-(4-cyanophenyl) thiazole] | 6.2e-06 ± 4e-07 | 0.9 | 0.8 | –
4.3e-06 ± 3e-07 | 6.2e-06 ± 5e-07 | N#Cc1ccc(-c2csc(NN=Cc3cc(Br)cs3)n2)cc1 [3c′, 2-(2-((4-Bromothiophen-2-yl)methylene)hydrazinyl)-4-(4-cyanophenyl) thiazole] | 7.6e-06 ± 1e-07 | 1.8 | 1.2 | –
2.5e-06 ± 2e-07 | 1.9e-06 ± 5e-07 | COc1cc(OC)c(OC)cc1C=NNc1nc(-c2ccc(C#N)cc2)cs1 [Compound 3z, 2-(2-(2,4,5-Trimethoxybenzylidene)hydrazinyl)-4-(4-cyanophenyl) thiazole] | 2.18e-05 ± 2e-07 | 8.7 | 11.5 | fold increase in activity against HCT-116 cells ([2]; relative to compound 3j): 3.5 fold
2.3e-06 ± 3e-07 | 4.7e-06 ± 3e-07 | N#Cc1ccc(-c2csc(NN=Cc3c(O)cc(O)cc3O)n2)cc1 [Compound 3x, 2-(2-(2,4,6-Trihydroxybenzylidene)hydrazinyl)-4-(4-cyanophenyl) thiazole] | 1.58e-05 ± 5e-07 | 6.9 | 3.4 | –
9e-06 ± 1.2e-06 | 4.4e-06 ± 2e-07 | Cc1nc(C=NNc2nc(-c3ccc(C#N)cc3)cs2)sc1C [3d′, 2-(2-((4,5-Dimethylthiazol-2-yl)methylene) hydrazinyl)-4-(4-cyanophenyl) thiazole] | 2.25e-05 ± 2e-06 | 2.5 | 5.1 | –
2.6e-06 ± 1e-07 | 2.2e-06 ± 1e-07 | N#Cc1ccc(-c2csc(NN=Cc3cc(F)cc(C(F)(F)F)c3)n2)cc1 [Compound 3q, 2-(2-(3-Fluoro-5-(trifluoromethyl)benzylidene) hydrazinyl)-4-(4-cyanophenyl) thiazole] | 9e-06 ± 1e-07 | 3.5 | 4.1 | colony formation (HCT-116 cells): completely prevented colony formation
7.3e-06 ± 8e-07 | 8.4e-06 ± 6e-07 | CCOc1cc(C=NNc2nc(-c3ccc(C#N)cc3)cs2)ccc1O [Compound 3s, 2-(2-(3-Ethoxy-4-hydroxybenzylidene) hydrazinyl)-4-(4-cyanophenyl) thiazole] | 1.81e-05 ± 4e-07 | 2.5 | 2.2 | –
